This passage reports EC50, Activity and CC50 results from ChEMBL document CHEMBL1146453, “Insecticidal sesquiterpene pyridine alkaloids from Maytenus chiapensis” (J Nat Prod, 2004).

The test system of data set [1] is Spodoptera littoralis. In words: Antifeedant activity against Spodoptera littoralis L6 larvae. The data set is classed as functional, organism-based. The gist of the method: (§1)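 Choice feeding test on sixth-instar S. littoralis larvae and apterous adult M. persicae. Larvae reared on artificial diet, aphids on bell pepper plants, both at 22 ± 1 °C, >70% RH, 16:8 h L:D. Read-out is percent feeding inhibition (larvae) or settling inhibition (aphids). Actives above 50% went to dose–response, with EC50 taken from linear regression of %FR or %SI on log dose.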

Data set [2] deals with Spodoptera littoralis. Kind of data set: Antifeedant activity against Spodoptera littoralis L6 larvae assessed as nutritional consumption relative to control. It is filed as functional. The arrangement: concentration or dose not given beside the values. The gist of the method:
(§2)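 Sixth-instar S. littoralis larvae reared on artificial diet at 22 ± 1 °C, >70% RH, 16:8 h L:D, dosed orally. Food consumption and biomass gain were recorded. Post-ingestive effects were tested by ANCOVA of biomass gain with food consumption as covariate.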

For data set [3], the system named is Spodoptera littoralis. In words: Antifeedant activity against Spodoptera littoralis L6 larvae assessed as biomass gain relative to control. The data set is classed as functional. The arrangement: concentration or dose not given beside the values. The essentials: as §2
Data set [4] is described as follows: Cytotoxicity against Spodoptera frugiperda Sf9 cells by MTT assay. It is filed as cell-based. Particulars: read-out: LD50 (the source's name). The gist of the method: (§3)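 Sf9 cells (S. frugiperda pupal ovarian tissue) and CHO cells were cultured and scored for viability by an adapted MTT colorimetric assay. LD50, the dose giving 50% viability, was calculated for active compounds.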
Background: Tetrazolium assays rely on reduction of a dye to a coloured formazan, in cell work by metabolically active cells.

The nature of data set [5]: Cytotoxicity against CHO cells by MTT assay. The data set is classed as cell-based, Cricetulus griseus. Particulars: chinese hamster, read-out: LD50 (the source's name). The essentials: as §3
Data set [6] concerns Myzus persicae. Kind of data set: Antifeedant activity against Myzus persicae. The data set is classed as functional, organism-based. The gist of the method: as §1
Data set [7] concerns Spodoptera littoralis. In words: Antifeedant activity against Spodoptera littoralis L6 larvae treated orally. It is filed as functional, organism-based. The essentials: as §2

Each structure is given as a SMILES string. ≈ marks a conversion by molar mass, not a printed value. Calls of active or inactive are those of the source. No cut-off for these calls is given here.

Take `CC(=O)OC[C@]12[C@H](OC(C)=O)[C@H](OC(C)=O)[C@@H]3[C@@H](OC(C)=O)[C@@]14O[C@@]3(C)COC(=O)c1cccnc1CCC(C)(O)C(=O)O[C@@H]([C@H](OC(=O)c1ccccc1)[C@@H]2OC(=O)c1ccccc1)[C@]4(C)O` (some centres not stated): the EC50 in data set [1] is recorded as 3.9 ×10⁻² ug/cm2. The results for the Activity in data set [2] and in data set [3] were 87% and 96%, respectively. Further, the CC50 in data set [4] and in data set [5] was greater than 100 µg/mL throughout. The result in data set [6] and in data set [7] was inactive.

As for `CC(=O)OC[C@]12[C@H](OC(C)=O)[C@H](OC(C)=O)[C@@H]3[C@@H](OC(C)=O)[C@@]14O[C@@]3(C)COC(=O)c1cccnc1C(C)C(C)C(=O)O[C@@H]([C@H](O)[C@@H]2OC(C)=O)[C@]4(C)O` (some centres not stated), the EC50 in data set [1] is reported as greater than 50 microg/cm2. In addition, the Activity in data set [2] turned out to be 94%; in data set [3] it was 101%. The values for the CC50 in data set [4] and in data set [5] were 57.5 µg/mL (≈ 75.3 µM) and greater than 100 µg/mL, respectively. Besides, in data set [6], the result was inactive.

As to `CC(=O)OC[C@]12[C@H](OC(C)=O)C(=O)[C@@H]3[C@@H](OC(C)=O)[C@@]14O[C@@]3(C)COC(=O)c1cccnc1CCC(C)(O)C(=O)O[C@@H]([C@H](OC(=O)c1ccccc1)[C@@H]2OC(=O)c1ccccc1)[C@]4(C)O` (some centres not stated), the EC50 in data set [1] was 6.6 ×10⁻² ug/cm2. Further, the Activity in data set [2] is listed as 92%; in data set [3], 93%. In addition, the figures for the CC50 in data set [4] and in data set [5] were 78.7 µg/mL (≈ 87.2 µM) and greater than 100 µg/mL, respectively. In addition, the result in data set [6] and in data set [7] was inactive.

In turn, `CC(=O)OC[C@]12[C@H](OC(C)=O)C(=O)[C@@H]3[C@@H](OC(C)=O)[C@@]14O[C@@]3(C)COC(=O)c1cccnc1CCC(C)(O)C(=O)O[C@@H]([C@H](OC(=O)c1ccccc1)[C@@H]2OC(C)=O)[C@]4(C)O` (some centres not stated) [ALATAMINE] showed an EC50 in data set [1] of 5.2 ×10⁻³ ug/cm2. Also, the values for the Activity in data set [2] and in data set [3] were 117% and 118%, respectively. The CC50 in data set [4] and in data set [5] was greater than 100 µg/mL throughout. Besides, the result in data set [6] and in data set [7] was inactive.

Take `CC(=O)OC[C@]12[C@H](OC(C)=O)[C@H](OC(C)=O)[C@@H]3[C@@H](OC(C)=O)[C@@]14O[C@@]3(C)COC(=O)c1cccnc1CCC(C)(O)C(=O)O[C@@H]([C@H](OC(C)=O)[C@@H]2OC(C)=O)[C@]4(C)O` (some centres not stated) [ALATUSININE]: the EC50 in data set [1] is reported as 1.6 ×10⁻⁴ ug/cm2. The Activity in data set [2] was determined as 125%; in data set [3] it was 111%. The CC50 in data set [4] is 73.2 µg/mL (≈ 89.1 µM); in data set [5], greater than 100 µg/mL. In addition, the outcome in data set [6] and in data set [7] was inactive.

Consider `CC(=O)OC[C@]12[C@H](OC(C)=O)[C@H](OC(C)=O)[C@@H]3[C@@H](OC(C)=O)[C@@]14O[C@@]3(C)COC(=O)c1cccnc1C(C)C(C)C(=O)O[C@@H]([C@H](O)[C@@H]2OC(=O)c1ccccc1)[C@]4(C)O` (some centres not stated) [EBENIFOLINE E I], for which, in data set [1], the EC50 turned out to be 0.72 microg/cm2. In addition, the values for the Activity in data set [2] and in data set [3] were 81% and 83%, respectively. Moreover, the results for the CC50 in data set [4] and in data set [5] were 78.8 µg/mL (≈ 95.4 µM) and greater than 100 µg/mL, respectively. In addition, the result in data set [6] and in data set [7] was inactive.

As for `CC(=O)OC[C@]12[C@H](OC(C)=O)[C@H](OC(C)=O)[C@@H]3[C@@H](OC(C)=O)[C@@]14O[C@@]3(C)COC(=O)c1cccnc1CCC(C)C(=O)O[C@@H]([C@H](OC(C)=O)[C@@H]2OC(C)=O)[C@]4(C)O` (some centres not stated) [EUONINE], the EC50 in data set [1] is on record as 1.8 ×10⁻⁴ ug/cm2. Moreover, the Activity in data set [2] was 111%; in data set [3], 98%. For the same molecule, the CC50 in data set [4] is 48.4 µg/mL (≈ 60 µM); in data set [5], greater than 100 µg/mL. Further, the result in data set [6] and in data set [7] was inactive.

`CC(=O)OC[C@]12[C@H](OC(C)=O)[C@H](OC(C)=O)[C@@H]3[C@@H](OC(C)=O)[C@@]14O[C@@]3(C)COC(=O)c1cccnc1C(C)C(C)C(=O)O[C@@H]([C@H](OC(C)=O)[C@@H]2OC(C)=O)[C@]4(C)O` (some centres not stated) [EUONYMINE]: in data set [1], the EC50 is recorded as greater than 50 microg/cm2. In addition, the results for the Activity in data set [2] and in data set [3] were 102% and 105%, respectively. Further, the CC50 is 49.6 µg/mL (≈ 61.6 µM) in data set [4] and greater than 100 µg/mL in data set [5]. Further, in data set [6], the result was inactive.

In data set [1], `CC(=O)OC[C@]12[C@H](OC(C)=O)[C@H](OC(C)=O)[C@@H]3[C@@H](OC(C)=O)[C@@]14O[C@@]3(C)COC(=O)c1cccnc1C(C)C(C)C(=O)O[C@@H]([C@H](OC(C)=O)[C@@H]2OC(=O)c1ccccc1)[C@]4(C)O` (some centres not stated) [MAYTEINE] had an EC50 greater than 50 microg/cm2. Also, the Activity was determined as 146% in data set [2] and 112% in data set [3]. In addition, the CC50 in data set [4] and in data set [5] was greater than 100 µg/mL in each case. In addition, the outcome in data set [6] was inactive.

`CC(=O)OC[C@]12[C@H](OC(C)=O)[C@H](OC(C)=O)[C@@H]3[C@@H](OC(C)=O)[C@@]14O[C@@]3(C)COC(=O)c1cccnc1CCC(C)(O)C(=O)O[C@@H]([C@H](OC(=O)c1ccccc1)[C@@H]2OC(C)=O)[C@]4(C)O` (some centres not stated) [WILFORDINE] came in with an EC50 in data set [1] of 2.3 ×10⁻⁴ ug/cm2. The Activity in data set [2] was 109%; in data set [3] it was 93%. Also, the CC50 is 86.2 µg/mL (≈ 97.6 µM) in data set [4] and greater than 100 µg/mL in data set [5]. In addition, the result in data set [6] and in data set [7] was inactive.
